Tests used:
Assay type in all cases: functional
U-251 [1] = assay: Growth inhibition of human U251 cells after 48 hrs by sulforhodamine B assay; conditions: U-251, 48 h
Outline: (§1)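 NCI 60-cell panel, five concentrations (10-fold dilutions, 0.01–100 µM), 48 h continuous exposure; SRB protein stain read spectrophotometrically. Percent growth from time-zero, untreated-control and treated absorbances. GI50 is the concentration giving 50% lower net protein increase than control. Values beyond the tested range are reported as more or less than the highest or lowest concentration.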

CCRF-CEM [2] = assay: Growth inhibition of human CCRF-CEM cells assessed as cell growth at 10^-5 M after 48 hrs by sulforhodamine B assay; conditions: read-out: Activity
Outline: (§2)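 NCI 60-cell-line primary screen. Single concentration of 10^-5 M, 48 h incubation. End point by sulforhodamine B protein staining read spectrophotometrically. Reported as percent growth of treated cells relative to untreated control cells.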

ACHN = assay: Growth inhibition of human ACHN cells assessed as cell growth at 10^-5 M after 48 hrs by sulforhodamine B assay; conditions: read-out: Activity; outline: as §2
MDA-MB-468 = assay: Growth inhibition of human MDA-MB-468 cells assessed as cell growth at 10^-5 M after 48 hrs by sulforhodamine B assay; conditions: MDA-MB-468, 48 h, read-out: Activity
Outline: (§3)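 NCI 60-cell-line primary one-dose screen. Cells were exposed to a single 10^-5 M concentration for 48 h. The end point was sulforhodamine B protein staining, read spectrophotometrically. Results are reported as percent growth of treated cells relative to untreated control cells.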

HCT-116 = assay: Growth inhibition of human HCT116 cells after 48 hrs by sulforhodamine B assay; conditions: HCT-116, 48 h
Outline: (§4)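 NCI 60-panel five-dose test at 10-fold dilutions, 10^-4 to 10^-8 M, with 48 h continuous exposure and SRB protein read-out. Percent growth derived from time-zero, untreated-control and treated absorbances. GI50 is the concentration where [(Ti-Tz)/(C-Tz)]×100 = 50. TGI is taken at Ti = Tz. LC50 is taken at [(Ti-Tz)/Tz]×100 = -50.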

CCRF-CEM [3] = assay: Growth inhibition of human CCRF-CEM cells after 48 hrs by sulforhodamine B assay; outline: as §4
UACC-257 = assay: Growth inhibition of human UACC257 cells assessed as cell growth at 10^-5 M after 48 hrs by sulforhodamine B assay; conditions: UACC-257, 48 h, read-out: Activity
Outline: (§5)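 NCI primary one-dose screen: single concentration of 10^-5 M added to culture, 48 h incubation, SRB protein-dye endpoint. Percent growth of treated cells measured spectrophotometrically against untreated controls.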

OVCAR-3 = assay: Growth inhibition of human OVCAR3 cells after 48 hrs by sulforhodamine B assay; conditions: OVCAR-3, 48 h; for CC50: read-out: LC50 (the source's name)
Outline: (§6)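 NCI five-dose screen on the full 60-cell-line panel. Cells were given 10-fold dilutions from 10^-4 to 10^-8 M with continuous 48 h exposure, and growth was read by SRB staining. Percent growth was taken from time-zero, control and treated absorbances. GI50, TGI and LC50 were then derived, the GI50 being the concentration that gives a 50% lower net protein increase than control.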

NCI-H322M = assay: Growth inhibition of human NCI-H322M cells after 48 hrs by sulforhodamine B assay; conditions: for CC50: read-out: LC50 (the source's name); outline: as §6
KM12 [4] = assay: Growth inhibition of human KM12 cells after 48 hrs by sulforhodamine B assay; conditions: KM12, 48 h; for CC50: read-out: LC50 (the source's name); outline: as §4
T47D = assay: Growth inhibition of human T47D cells after 48 hrs by sulforhodamine B assay; outline: as §1
SF-539 = assay: Growth inhibition of human SF539 cells assessed as cell growth at 10^-5 M after 48 hrs by sulforhodamine B assay; conditions: SF-539, 48 h, read-out: Activity; outline: as §3
LOX IMVI = assay: Growth inhibition of human LOXIMVI cells after 48 hrs by sulforhodamine B assay; outline: as §4
DU-145 = assay: Growth inhibition of human DU145 cells after 48 hrs by sulforhodamine B assay; conditions: DU-145, 48 h; outline: as §4
UACC-62 = assay: Growth inhibition of human UACC62 cells after 48 hrs by sulforhodamine B assay; conditions: UACC-62, 48 h; outline: as §1
U-251 [5] = assay: Growth inhibition of human U251 cells assessed as cell growth at 10^-5 M after 48 hrs by sulforhodamine B assay; conditions: U-251, 48 h, read-out: Activity; outline: as §5
SNB-19 = assay: Growth inhibition of human SNB19 cells assessed as cell growth at 10^-5 M after 48 hrs by sulforhodamine B assay; conditions: SNB-19, 48 h, read-out: Activity; outline: as §5
A498 = assay: Growth inhibition of human A498 cells assessed as cell growth at 10^-5 M after 48 hrs by sulforhodamine B assay; conditions: A498, 48 h, read-out: Activity; outline: as §2
IGROV-1 = assay: Growth inhibition of human IGROV1 cells after 48 hrs by sulforhodamine B assay; conditions: IGROV-1, 48 h; outline: as §4
MCF7 = assay: Growth inhibition of human MCF7 cells after 48 hrs by sulforhodamine B assay; conditions: MCF7, 48 h; outline: as §4
UO-31 = assay: Growth inhibition of human UO31 cells assessed as cell growth at 10^-5 M after 48 hrs by sulforhodamine B assay; conditions: UO-31, 48 h, read-out: Activity; outline: as §5
MDA-MB-231 = assay: Growth inhibition of human MDA-MB-231 cells after 48 hrs by sulforhodamine B assay; conditions: MDA-MB-231, 48 h; outline: as §4
KM12 [6] = assay: Growth inhibition of human KM12 cells assessed as cell growth at 10^-5 M after 48 hrs by sulforhodamine B assay; conditions: KM12, 48 h, read-out: Activity; outline: as §2
[7] = Growth inhibition of human HCC2998 cells assessed as cell growth at 10^-5 M after 48 hrs by sulforhodamine B assay; conditions: HCC 2998, 48 h, read-out: Activity; outline: as §2
MDA-MB-435 = assay: Growth inhibition of human MDA-MB-435 cells assessed as cell growth at 10^-5 M after 48 hrs by sulforhodamine B assay; conditions: MDA-MB-435, 48 h, read-out: Activity; outline: as §3
HOP-62 = assay: Growth inhibition of human HOP62 cells after 48 hrs by sulforhodamine B assay; conditions: HOP-62, 48 h; outline: as §4
[8] = Growth inhibition of human NCI-ADR-RES cells assessed as cell growth at 10^-5 M after 48 hrs by sulforhodamine B assay; conditions: read-out: Activity; outline: as §3

## COc1cc(/C=C/C(=O)c2ccc(NC(=O)CN3CCN(c4cc5c(cc4F)c(=O)c(C(=O)O)cn5C4CC4)CC3)cc2)cc(OC)c1OC
U-251 [1]
  GI50: 0.33 µM
  LC50 (concentration killing 50% of cells): 12.9 µM
  TGI: 1.29 µM
CCRF-CEM [2]
  growth at 10 µM: -13.7%
ACHN
  growth at 10 µM: 10.8%
MDA-MB-468
  growth at 10 µM: -1.82%
HCT-116
  GI50: 0.23 µM
  TGI: 0.69 µM
CCRF-CEM [3]
  GI50: 0.32 µM
  LC50 (concentration giving 50% net cell kill): > 100 µM
UACC-257
  growth at 10 µM: 30.8%
OVCAR-3
  GI50: 0.29 µM
  TGI: 0.92 µM
  CC50: 9.04 µM
NCI-H322M
  GI50: 0.29 µM
  TGI: 2.3 µM
  CC50: > 100 µM
KM12 [4]
  GI50: 0.53 µM
  TGI: 3.17 µM
  CC50: > 100 µM
T47D
  GI50: 2.4 µM
  LC50 (concentration killing 50% of the cells present at time zero): > 100 µM
  TGI: > 100 µM
SF-539
  growth at 10 µM: -15.8%
LOX IMVI
  GI50: 0.53 µM
  LC50 (concentration killing 50% of starting cells): > 100 µM
  TGI: 2.65 µM
DU-145
  GI50: 0.67 µM
  LC50 (concentration killing 50% of starting cells): > 100 µM
  TGI: > 100 µM
UACC-62
  GI50: 0.8 µM
  LC50: 27.9 µM
  TGI: 3.63 µM
U-251 [5]
  growth at 10 µM: -55.8%
SNB-19
  growth at 10 µM: 34.9%
A498
  growth at 10 µM: -43.8%
IGROV-1
  GI50: 0.4 µM
  LC50 (concentration giving 50% net cell kill): 8.43 µM
  TGI: 1.72 µM
MCF7
  GI50: 0.47 µM
  LC50 (50% net cell kill): > 100 µM
  TGI: > 100 µM
UO-31
  growth at 10 µM: 2.96%
MDA-MB-231
  GI50: 0.51 µM
  LC50 (50% lethal concentration): > 100 µM
KM12 [6]
  growth at 10 µM: -65.1%
[7]
  growth at 10 µM: -11.6%
MDA-MB-435
  growth at 10 µM: -1.52%
HOP-62
  GI50: 0.36 µM
  LC50 (concentration killing 50% of starting cells): 56.9 µM
  TGI: 11.4 µM
[8]
  growth at 10 µM: 98.2%

## O=C(CN1CCN(c2cc3c(cc2F)c(=O)c(C(=O)O)cn3C2CC2)CC1)Nc1ccc(C(=O)/C=C/c2ccccc2)cc1
U-251 [1]
  GI50: 2.92 µM
  LC50 (concentration killing 50% of cells): > 100 µM
  TGI: > 100 µM
CCRF-CEM [2]
  growth at 10 µM: 15.2%
ACHN
  growth at 10 µM: 40%
MDA-MB-468
  growth at 10 µM: 33.8%
HCT-116
  GI50: 0.66 µM
  LC50: 9.55 µM
  TGI: 2.68 µM
CCRF-CEM [3]
  GI50: 4.09 µM
  LC50 (concentration giving 50% net cell kill): > 100 µM
  TGI: > 100 µM
UACC-257
  growth at 10 µM: 61.1%
OVCAR-3
  GI50: 3.64 µM
  TGI: > 100 µM
  CC50: > 100 µM
NCI-H322M
  GI50: 4.04 µM
  TGI: 58.7 µM
  CC50: > 100 µM
KM12 [4]
  GI50: 4.11 µM
  TGI: > 100 µM
  CC50: > 100 µM
T47D
  GI50: 6.66 µM
  LC50 (concentration killing 50% of the cells present at time zero): > 100 µM
  TGI: > 100 µM
SF-539
  growth at 10 µM: 26.2%
LOX IMVI
  GI50: 2.32 µM
  LC50 (concentration killing 50% of starting cells): > 100 µM
  TGI: > 100 µM
DU-145
  GI50: 3.74 µM
  LC50 (concentration killing 50% of starting cells): > 100 µM
  TGI: > 100 µM
UACC-62
  GI50: 3.71 µM
  LC50: > 100 µM
  TGI: > 100 µM
U-251 [5]
  growth at 10 µM: 14.9%
SNB-19
  growth at 10 µM: 40.3%
A498
  growth at 10 µM: 57.7%
IGROV-1
  GI50: 3.67 µM
  LC50 (concentration giving 50% net cell kill): > 100 µM
  TGI: > 100 µM
MCF7
  GI50: 3.52 µM
  LC50 (50% net cell kill): > 100 µM
  TGI: > 100 µM
UO-31
  growth at 10 µM: 45%
MDA-MB-231
  GI50: 1.84 µM
  LC50 (50% lethal concentration): > 100 µM
  TGI: 5.13 µM
KM12 [6]
  growth at 10 µM: 25.3%
[7]
  growth at 10 µM: 70.1%
MDA-MB-435
  growth at 10 µM: 19.2%
HOP-62
  GI50: 4.46 µM
  LC50 (concentration killing 50% of starting cells): > 100 µM
  TGI: > 100 µM
[8]
  growth at 10 µM: 93.5%
